This is an account of results in ChEMBL document CHEMBL1127432, “Synthesis, in vitro biological stability, and anti-HIV activity of 5-halo-6-alkoxy(or azido)-5,6-dihydro-3'-azido-3'-deoxythymidine diastereomers as potential prodrugs to 3'-azido-3'-deoxythymidine (AZT)” (J Med Chem, 1994).

Data set [1] deals with CCRF-CEM. Briefly: Inhibitory concentration (cytotoxic activity) which results in a 50% survival of […]. Type of data set: functional, cell-based. Particulars: Homo sapiens; call rule not given here. The method in brief:
(§1)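 Cytotoxicity run in the NCI AIDS screening program on CEM T4 lymphocytes alongside the anti-HIV test. IC50 = drug concentration giving 50% survival of uninfected untreated control cells. AZT control tested concurrently.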

Data set [2] has as its target Human immunodeficiency virus 1 (Human immunodeficiency virus 1, UniProt Q72547). Briefly: Effective concentration (in vitro anti-HIV activity ) which produces a 50% survival of HIV-1-infected CEM cells relative to uninfected untreated controls; Inactive. The class given is functional, cell-based. The conditions noted are these: ccrf-cem. The method in brief:
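HIV-1-infected CEM (T4 lymphocyte) cells given small amounts of virus, allowing one complete replication cycle to cause cell killing. Read-out: protection from cytolysis (cell survival) relative to uninfected untreated controls. EC50 is the drug concentration giving 50% survival of infected cells. AZT-treated positive control run concurrently under identical conditions. Run through the NCI Developmental Therapeutics Program AIDS antiviral screen.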

Data set [3] in a line: Therapeutic index of IC50 to EC50. Particulars: read-out: TI. The method in brief:
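TI = IC50/EC50, both from the NCI CEM cell screen. IC50 is the drug concentration giving 50% survival of uninfected untreated controls. EC50 is the concentration giving 50% survival of HIV-1-infected cells relative to uninfected untreated controls.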

Data set [4] has as its target Thymidine phosphorylase (Escherichia coli K-12) (UniProt P07650). Briefly: In vitro percent of phosphorolysis after incubation with Escherichia coli thymidine phosphorylase for 10 min at 37 degree C. The class given is functional. The method in brief: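 E. coli thymidine phosphorylase diluted in 10 mM Tris-HCl pH 7.3 with EDTA, plus 100 mM KH2PO4 pH 7.1 (stock), prewarmed to 37 °C. Substrate added, 10 min at 37 °C, stopped with ice-cold methanol, spun. HPLC-UV at 230 nm tracked substrate loss or appearance of base. Thymidine used as control substrate; each run at least twice.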

A short description of data set [5]: Regeneration of the 5,6-Olefinic bond was measured as percent of 3''-azido-3''-deoxythymidine (AZT) formed upon incubation with Glutathione for 30 min at 37 degree C. Type of data set: functional. The method in brief:
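Compound incubated with reduced glutathione at a compound:GSH mole ratio of 1:2 (1:5 for some analogs) in phosphate buffer pH 7.4 at 37 °C, for times up to 24 h. AZT formed quantified by HPLC, UV 230 nm (dihydro compound) and 265 nm (AZT), water:methanol 7:3 eluent.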

For data set [6], the species on record is Mus musculus. Briefly: In vitro percent of 3''-azido-3''-deoxythymidine (AZT) formed upon incubation with mouse blood for 10 min at 37 degree C. The class given is functional. The method in brief:
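Heparinized mouse blood from cardiac puncture mixed 1:1 by volume with compound (1 mg/mL stock in water). Incubated 10 min at 37 °C, quenched with ice-cold methanol, 10 min on ice, then centrifuged. Supernatant dried under N2 and redissolved in methanol; AZT quantified by HPLC-UV at 230/265 nm.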

For data set [7], the species on record is Mus musculus. Briefly: In vitro percent of 3''-azido-3''-deoxythymidine (AZT) formed upon incubation with mouse liver homogenate for 30 min at 37 degree C. The class given is functional. The method in brief:
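Livers of three Balb/c mice homogenized in 0.1 M Tris pH 8.2, spun at 49000g for 2 h at 4 °C; supernatant (soluble enzyme fraction) used. Compound (1 mg/mL stock) incubated with the fraction 30 min at 37 °C, mixed with equal volume methanol, centrifuged. Supernatant dried and redissolved; AZT quantified by HPLC, UV 230 and 265 nm.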

Data set [8] deals with CCRF-CEM. Description: Inhibitory concentration (cytotoxic activity) which results in a 50% survival of […]; ND=Not determined. The class given is functional, cell-based. The conditions noted are these: Homo sapiens. The method in brief: as §1
A short description of data set [9]: Effective concentration in vitro against HIV-1-infected CEM cells relative to uninfected untreated controls. Particulars: ccrf-cem.

Some results are limits rather than exact numbers.

Sequence of Thymidine phosphorylase (Escherichia coli K-12) (P07650 whole entry, looked up): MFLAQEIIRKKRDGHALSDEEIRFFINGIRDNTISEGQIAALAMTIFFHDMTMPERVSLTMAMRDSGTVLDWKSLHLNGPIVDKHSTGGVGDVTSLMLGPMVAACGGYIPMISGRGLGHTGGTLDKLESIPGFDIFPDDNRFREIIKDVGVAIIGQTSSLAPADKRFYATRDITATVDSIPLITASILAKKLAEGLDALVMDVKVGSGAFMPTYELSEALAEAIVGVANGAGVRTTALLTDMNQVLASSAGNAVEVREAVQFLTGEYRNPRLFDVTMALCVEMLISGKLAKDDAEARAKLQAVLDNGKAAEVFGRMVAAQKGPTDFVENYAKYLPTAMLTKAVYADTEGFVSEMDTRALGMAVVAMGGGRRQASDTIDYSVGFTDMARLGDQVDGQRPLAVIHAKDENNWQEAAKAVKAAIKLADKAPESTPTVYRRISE

One may read the IC50 as the point on the concentration scale where inhibition reaches its midpoint. Lower therefore signals greater potency in that assay. Broadly, the EC50 is the concentration that produces a half-maximal response. Turning to `CCO[C@@H]1N(C2CC(N=[N+]=[N-])C(CO)O2)C(=O)NC(=O)[C@@]1(C)Cl` (some centres not stated), in [1], the IC50 was > 200 µM. The half-maximal effective concentration (EC50) result in [2] is listed as “Not Active”.
Regarding `CCCCCCCCO[C@H]1N(C2CC(N=[N+]=[N-])C(CO)O2)C(=O)NC(=O)[C@]1(C)Br` (some centres not stated), it took 12.4 µM to reach half-maximal inhibition in data set [1] (IC50). In addition, the selectivity ratio in data set [3] was determined as 14.
`CCO[C@@H]1N(C2CC(N=[N+]=[N-])C(CO)O2)C(=O)NC(=O)[C@@]1(C)Br` (some centres not stated): in [1], the IC50 was 22.2 µM. Moreover, the Phosphorolysis in [4] was found to be 0%. The compound further showed an AZT formation in data set [5] of 85%. For the same compound, the selectivity ratio in data set [3] worked out at 937.
For the compound `CO[C@@H]1N(C2CC(N=[N+]=[N-])C(CO)O2)C(=O)NC(=O)[C@@]1(C)Cl` (some centres not stated), the AZT formation in data set [6], in data set [7] and in data set [5] was 0% in each case. The compound also came in with a Phosphorolysis in data set [4] of 0%.
As for `CO[C@H]1N(C2CC(N=[N+]=[N-])C(CO)O2)C(=O)NC(=O)[C@]1(C)I` (some centres not stated), inhibition in data set [1] was half-maximal at 18.7 µM (IC50). For the same compound, the results for the AZT formation in data set [6], in data set [7] and in data set [5] were 100%, 79% and 100%, respectively. Further, the Phosphorolysis in [4] is 0%. Moreover, the selectivity ratio in data set [3] came to 5900.
In data set [1], `CO[C@@H]1N(C2CC(N=[N+]=[N-])C(CO)O2)C(=O)NC(=O)[C@@]1(C)Br` (some centres not stated) returned an IC50 of 42.5 µM. Also, the results for the AZT formation in data set [6], in data set [7] and in [5] were 88%, 44% and 77%, respectively. Further, the Phosphorolysis in data set [4] worked out at 0%. The selectivity ratio in [3] turned out to be 152.
For the compound `CO[C@H]1N(C2CC(N=[N+]=[N-])C(CO)O2)C(=O)NC(=O)[C@@]1(C)Cl` (some centres not stated), the AZT formation in data set [6], in data set [7] and in data set [5] was 0% throughout. In addition, the Phosphorolysis in [4] turned out to be 0%.
Consider `CO[C@H]1N([C@H]2C[C@H](N=[N+]=[N-])[C@@H](CO)O2)C(=O)NC(=O)C1(C)Cl` (some centres not stated), for which, in data set [1], the IC50 is > 890 µM. For the same compound, in data set [3], the selectivity ratio amounted to 155.
On to `CO[C@H]1N(C2CC(N=[N+]=[N-])C(CO)O2)C(=O)NC(=O)[C@]1(C)Br` (some centres not stated), for which, in [1], the IC50 came out at 17.2 µM. For the same compound, the AZT formation in data set [6] came out at 59%; in data set [7] it was 26%; in [5], 80%. The compound also registered a Phosphorolysis in data set [4] of 0%. The selectivity ratio in data set [3] amounted to 5260.
As to `CCO[C@H]1N(C2CC(N=[N+]=[N-])C(CO)O2)C(=O)NC(=O)[C@]1(C)Cl` (some centres not stated), the IC50 in data set [8] was > 200 µM. Further, the EC50 entry in data set [2] is given as “Not Active”.
Turning to `CO[C@@H]1N(C2CC(N=[N+]=[N-])C(CO)O2)C(=O)NC(=O)[C@@]1(C)I` (some centres not stated), the IC50 in data set [1] turned out to be 6.42 µM. Also, the AZT formation in data set [6] worked out at 100%; in data set [7] it was 96%; in data set [5], 100%. The Phosphorolysis in data set [4] stood at 0%. The selectivity ratio in data set [3] is 1250.
Turning to `CC(C)O[C@H]1N(C2CC(N=[N+]=[N-])C(CO)O2)C(=O)NC(=O)[C@]1(C)Cl` (some centres not stated), the IC50 in [1] was > 200 µM. The EC50 entry in data set [2] was “Not Active”.
As to `CC(C)O[C@H]1N(C2CC(N=[N+]=[N-])C(CO)O2)C(=O)NC(=O)[C@]1(C)Br` (some centres not stated), the IC50 in [1] is > 200 µM. Also, the selectivity ratio in data set [3] came out at 35.
In the case of `CCCCCCCCO[C@H]1N(C2CC(N=[N+]=[N-])C(CO)O2)C(=O)NC(=O)[C@]1(C)Cl` (some centres not stated), the half-maximal inhibitory concentration (IC50) in [8] was found to be 37.5 µM. For the same compound, the EC50 entry in data set [2] is given as “Not Active”.
In turn, `CCO[C@H]1N(C2CC(N=[N+]=[N-])C(CO)O2)C(=O)NC(=O)[C@]1(C)Br` (some centres not stated) had an IC50 in [1] of 18.5 µM. Also, the Phosphorolysis in [4] was determined as 0%. The compound further returned an AZT formation in data set [5] of 100%. The selectivity ratio in [3] was found to be 2740.
In [1], `CCCCCCCCCCCCCCCCO[C@H]1N(C2CC(N=[N+]=[N-])C(CO)O2)C(=O)NC(=O)[C@]1(C)Br` (some centres not stated) gave an IC50 of 11 µM. In addition, the EC50 entry in data set [2] is reported as “Not Active”.
For `CC1(Cl)C(=O)NC(=O)N([C@H]2C[C@H](N=[N+]=[N-])[C@@H](CO)O2)C1N=[N+]=[N-]` (some centres not stated), half-maximal inhibition in data set [1] (IC50) required 350 µM. Further, in [3], the selectivity ratio is 235.
Regarding `CCO[C@H]1N(C2CC(N=[N+]=[N-])C(CO)O2)C(=O)NC(=O)[C@@]1(C)Cl` (some centres not stated), in data set [1], the 50% inhibitory concentration (IC50) was > 200 µM. The EC50 result in data set [2] is on record as “Not Active”.
For the compound `CO[C@H]1N(C2CC(N=[N+]=[N-])C(CO)O2)C(=O)NC(=O)[C@]1(C)Cl` (some centres not stated), the AZT formation in data set [6], in data set [7] and in [5] was 0% in each case. In addition, the Phosphorolysis in data set [4] turned out to be 0%.
`Cc1cn([C@H]2C[C@H](N=[N+]=[N-])[C@@H](CO)O2)c(=O)[nH]c1=O` [ZIDOVUDINE]: in [4], the Phosphorolysis is 0%. For the same compound, the selectivity ratio in data set [3] is > 10000. Further, the EC50 in [9] was determined as 0.003 µM.
Take `CCCCCCCCCCCCCCCCO[C@H]1N(C2CC(N=[N+]=[N-])C(CO)O2)C(=O)NC(=O)[C@]1(C)Cl` (some centres not stated): in [1], the 50% inhibitory concentration (IC50) stood at 31 µM. For the same compound, in data set [2], the EC50 entry was “Not Active”.
In turn, `Cc1cn([C@H]2C[C@H](O)[C@@H](CO)O2)c(=O)[nH]c1=O` displayed a Phosphorolysis in data set [4] of 72%.
`CC1(Br)C(=O)NC(=O)N([C@H]2C[C@H](N=[N+]=[N-])[C@@H](CO)O2)C1N=[N+]=[N-]` (some centres not stated) yielded a 50% inhibitory concentration (IC50) in data set [1] of 176 µM. In data set [3], the selectivity ratio is < 1.
